Measured values taken from PMC6220817 (Chemistry (Weinheim an Der Bergstrasse, Germany), 2018).
Ends that are not written are not given here. TMR‑5‑maleimide = tetramethylrhodamine-5-maleimide

Tests used:
tubulin [1] = conditions: Reported value for the binding to tubulin; cited from earlier work
tubulin [2] = molecular target: tubulin (Sus scrofa, UniProt P02550+P02554); experiment: Turbidity measurement of tubulin polymerization; assay type: biochemical, porcine; conditions: 10 μM compound, 4 μM tubulin, 1 mM GTP; for Stability of treated microtubules on cooling (turbidity): cooled to 4 °C for 15 min; for Turbidity (optical density at 350 nm) / tubulin polymerization: BRB80, 37 °C, 60 min
tubulin (Sus scrofa, UniProt P02550+P02554), sequence (P02554 whole entry): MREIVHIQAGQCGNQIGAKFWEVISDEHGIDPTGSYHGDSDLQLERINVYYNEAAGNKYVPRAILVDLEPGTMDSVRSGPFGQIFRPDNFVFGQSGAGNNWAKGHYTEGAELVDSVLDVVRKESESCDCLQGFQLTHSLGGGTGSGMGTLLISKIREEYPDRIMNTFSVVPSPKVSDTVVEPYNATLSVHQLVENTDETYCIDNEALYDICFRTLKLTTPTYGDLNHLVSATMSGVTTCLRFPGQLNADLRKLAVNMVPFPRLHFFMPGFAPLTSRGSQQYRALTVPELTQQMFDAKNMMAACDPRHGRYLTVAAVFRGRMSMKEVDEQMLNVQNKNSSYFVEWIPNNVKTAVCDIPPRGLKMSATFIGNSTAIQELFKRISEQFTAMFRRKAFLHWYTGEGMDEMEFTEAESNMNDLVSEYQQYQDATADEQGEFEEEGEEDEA
tubulin (Sus scrofa, UniProt P02550+P02554), sequence (P02550 whole entry): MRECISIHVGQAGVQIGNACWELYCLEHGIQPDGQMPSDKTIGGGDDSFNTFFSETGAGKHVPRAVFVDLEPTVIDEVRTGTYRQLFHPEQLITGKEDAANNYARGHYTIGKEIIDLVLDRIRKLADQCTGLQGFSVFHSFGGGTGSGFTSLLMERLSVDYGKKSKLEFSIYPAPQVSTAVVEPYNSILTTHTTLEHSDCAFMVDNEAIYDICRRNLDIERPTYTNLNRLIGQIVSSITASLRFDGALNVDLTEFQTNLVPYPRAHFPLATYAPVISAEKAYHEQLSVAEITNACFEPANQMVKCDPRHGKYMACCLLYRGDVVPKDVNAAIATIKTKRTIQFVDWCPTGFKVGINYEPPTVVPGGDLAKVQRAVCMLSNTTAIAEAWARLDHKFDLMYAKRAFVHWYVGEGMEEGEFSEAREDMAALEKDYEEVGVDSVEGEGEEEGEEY
In short: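 Porcine brain tubulin (4 μM) with 1 mM GTP in BRB80 (80 mM PIPES pH 6.9, 1 mM MgCl2, 1 mM EGTA) at 37 °C. Test compound or taxol at 10 μM, or none. OD350 read by UV/Vis every 1 min for 60 min. Samples then held at 4 °C for 15 min and read again.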

[3] = molecular target: tubulin (α‐ and β‐tubulin dimer) (porcine (purified from porcine brain)) (UniProt P02550); experiment: equilibrium dialysis
tubulin (α‐ and β‐tubulin dimer) (porcine (purified from porcine brain)), sequence (P02550 whole entry, chain 1 of 2): as the sequence (P02550 whole entry) above
tubulin (α‐ and β‐tubulin dimer) (porcine (purified from porcine brain)), sequence (P02554 whole entry, chain 2 of 2, further chain): as the sequence (P02554 whole entry) above

CC(=O)O[C@H]1C(=O)[C@@]2(C)[C@H]([C@H](OC(=O)c3ccccc3)[C@]3(O)C[C@H](OC(=O)[C@H](O)[C@@H](NC(=O)c4cccc(N(C)C)c4)c4ccccc4)C(C)=C1C3(C)C)[C@]1(OC(C)=O)CO[C@@H]1C[C@@H]2O [Taxol derivative, N‐debenzoyl‐N‐[3‐(dimethylamino)benzoyl]taxol]
Kd (tubulin [1]): 49 µM

CC(=O)O[C@H]1C(=O)[C@@]2(C)[C@H]([C@H](OC(=O)c3ccccc3)[C@]3(O)C[C@H](OC(=O)[C@H](O)[C@@H](NC(=O)c4ccccc4)c4ccccc4)C(C)=C1C3(C)C)[C@]1(OC(C)=O)CO[C@@H]1C[C@@H]2O [taxol, reference compound]
Stability of treated microtubules on cooling (turbidity) (tubulin [2]): remained stable

H-CGGGKKHVPGGGSVQIVYKPVDL-OH [2N]
Turbidity (optical density at 350 nm) / tubulin polymerization (tubulin [2]): increases the turbidity | Stability of treated microtubules on cooling (turbidity) (tubulin [2]): completely depolymerized

H-KHQPGGGKVQIINKKLDLGGGC-OH [1C]
Turbidity (optical density at 350 nm) / tubulin polymerization (tubulin [2]): less effective

H-KKHVPGGGSVQIVYKPVDLGGGC-OH [2C]
Turbidity (optical density at 350 nm) / tubulin polymerization (tubulin [2]): less effective

H‐Cys(Trt)‐Gly‐Gly‐Gly‐Lys(Boc)‐His(Trt)‐Gln(Trt)‐Pro‐Gly‐Gly‐Gly‐Lys(Boc)‐Val‐Gln(Trt)‐Ile‐Ile‐Asn(Trt)‐Lys(Boc)‐Lys(Boc)‐Leu‐Asp(OtBu)‐Leu‐Alko‐PEG resin [1N]
Turbidity (optical density at 350 nm) / tubulin polymerization (tubulin [2]): less effective

KHQPGGGKVQIINKKLDLGGGC(TMR‑5‑maleimide) [1C‐TMR]
Kd [3]: 16.7 µM

C(TMR‑5‑maleimide)GGGKHQPGGGKVQIINKKLDL [1N‐TMR]
Kd [3]: 3.4 µM
